GRK2 aptamer HTS: blocks RNA aptamer binding to human GRK2. P25098. bead flow cytometry, FAM-aptamer displacement from GRK2. inhibition of aptamer binding, % at 10 µM. hit rate 0.59% among 330,000;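 active = inhibition of aptamer binding above 40%, roughly 3 SD of noise, on plates passing a quality check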;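 also: median bead fluorescence of bound FAM aptamer so fluorescent compounds give negative values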
DAGLB inh: blocks human DAGLB lipase activity; inhibition, % at 5.17 µM; hit rate 0.059% among 340,000; HEK293T DAGLB membrane lysate, EnzChek fluorogenic substrate; Q8NCG7; in the data active = inhibition above about 34%;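 also: 0% = enzyme with vehicle and 100% = wells lacking enzyme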
Target sequence (Q8NCG7 whole entry, looked up): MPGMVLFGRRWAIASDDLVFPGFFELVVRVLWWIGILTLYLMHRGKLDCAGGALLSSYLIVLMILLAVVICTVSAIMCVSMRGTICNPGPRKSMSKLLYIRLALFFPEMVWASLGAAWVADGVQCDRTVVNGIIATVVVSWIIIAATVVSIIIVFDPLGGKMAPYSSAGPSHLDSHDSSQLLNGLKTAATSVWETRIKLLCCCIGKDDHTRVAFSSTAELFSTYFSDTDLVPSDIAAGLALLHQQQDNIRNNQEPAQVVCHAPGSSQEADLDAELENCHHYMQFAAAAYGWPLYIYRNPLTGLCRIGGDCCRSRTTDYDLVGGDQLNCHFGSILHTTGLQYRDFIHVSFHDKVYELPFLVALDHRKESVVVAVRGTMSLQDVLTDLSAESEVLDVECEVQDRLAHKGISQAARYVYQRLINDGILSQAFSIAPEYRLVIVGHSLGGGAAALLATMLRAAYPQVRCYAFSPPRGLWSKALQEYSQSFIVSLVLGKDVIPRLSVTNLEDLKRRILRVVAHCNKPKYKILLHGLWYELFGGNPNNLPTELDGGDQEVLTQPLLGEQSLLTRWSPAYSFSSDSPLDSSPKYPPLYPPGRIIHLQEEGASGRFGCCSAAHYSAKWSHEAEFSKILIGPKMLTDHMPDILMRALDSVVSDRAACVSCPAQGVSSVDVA
core dimer inh: HCV core protein dimerization inhibition; TR-FRET GST/Flag-core106 dimerization, 1536-well; inhibition, % at 5 µM; hit rate 0.33% among 300,000; AID 1899;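 active = inhibition above the mean of all tested compounds plus 3 SD, set per screening campaign, cut at about 45% in these data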
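Assay system – GST-tagged and Flag-tagged HCV core protein residues 1-106 · Quantity – core106 proteins, GST 13.5 nM and Flag 17 nM · Benchmarks – unlabelled core106 and no-GST-core106 wells · Read-out basis – percent inhibition of core106 dimerization signal · Detection – time-resolved FRET, ex 340 nm, em 617 and 671 nm · Schedule – 4 h at 22.5 °C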
HCV NS3 hel inh: inhibitors of Hepatitis C virus NS3 helicase | hit rate 0.56% among 290,000 | NS3 helicase DNA unwinding, Cy5 molecular beacon fluorescence | AID 1800 | inhibition, % at 10.9 µM;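 active = inhibition above the mean of all tested compounds plus 3 SD, set per campaign, cut at about 35% in these data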;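 also: 0% = DMSO wells and 100% = thioflavine S control wells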
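System: NS3 helicase fragment of HCV / Schedule: 1 h at 25 °C / Control set: DMSO alone as 0% and 110 µM thioflavine S as 100% / Reagent: Cy5/quencher beacon DNA duplex and ATP to start / Technique: Cy5 fluorescence / Replication: singlicate / Evaluation: % inhibition of end-to-start signal ratio versus controls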
FID counter: displaces DNA intercalator in HCV helicase counter-screen | inhibition, % at 7.9 µM | DNA fluorescent intercalator displacement, fluorescence | AID 1845 | hit rate 0.17% among 290,000; in the data active = inhibition above about 37%;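 also: 0% = vehicle and 100% = reference compound; higher means more ethidium bromide displaced from hairpin DNA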
GPR7 antag: human neuropeptides B/W receptor 1 antagonism; GPR7-expressing cells, fluorescence antagonist assay; P48145; AID 1861; hit rate 1.1% among 290,000; inhibition, % at 4.4 µM; in the data active = inhibition above about 16%, passing the limit was not always enough;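 also: cells stimulated with the agonist NPW; 0% = agonist with vehicle and 100% = vehicle without agonist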
GRK2 CP1: human GRK2 inhibition confirmation, cherry pick 1 | shares compounds with GRK2 aptamer HTS | bead-bound GRK2, FAM-aptamer displacement, flow cytometry | aptamer displacement, % at 10 µM | hit rate 4% among 2,000 | AID 504451;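 active = aptamer displacement above 40%, near three times the noise of non-fluorescent compounds, on plates passing quality checks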;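 also: negative values mostly reflect intrinsic compound fluorescence rather than true enhancement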
Aptamer quench 1: fluorescent aptamer quenching in GRK2 counter-screen dose response. shares compounds with GRK2 aptamer HTS. Fluorescent RNA aptamer beads, flow cytometry; stronger effect = higher value. fluorescence change (kMESF span), kMESF (no concentration beside the values). 110 tested, under 10 active. AID 504521;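 active = compounds whose bead fluorescence drops by more than 37 kMESF across the dose range, marking them as dye quenchers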
FAM quench CP1: counter-screen for GRK2 aptamer inhibitors: fluorescent aptamer quenchers; shares compounds with GRK2 aptamer HTS; Carboxyfluorescein RNA aptamer on beads, flow cytometry quenching; stronger effect = lower value; fluorescence response (% of DMSO), % at 10 µM; 2,000 tested, under 10 active; AID 504580;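 active = compounds that quench the bead-bound fluorescent RNA probe, cutting fluorescence to under half of the solvent control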;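 also: counterscreen run without GRK2 so only probe quenching by compound is measured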
GRK2 CP2: confirmation of human GRK2 inhibitors binding RNA aptamer site | shares compounds with GRK2 aptamer HTS | bead-bound GRK2, FAM-aptamer displacement, flow cytometry | inhibition of aptamer binding, % at 10 µM | 360 tested, under 10 active | AID 504782;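 active = inhibition of aptamer binding above 40%, about triple the noise seen with nonglowing compounds, on plates passing quality control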;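 also: negative values mostly come from compounds that fluoresce themselves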
Aptamer quench3: counter-screen for GRK2 aptamer inhibitors: fluorescent aptamer quenchers; shares compounds with GRK2 aptamer HTS; Streptavidin beads, FAM-RNA aptamer fluorescence quenching, flow cytometry; change in fluorescence (kMESF span), kMESF (no concentration beside the values); 25 tested, under 10 active; AID 504819;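 active = compounds quenching the bead-bound labeled aptamer, with fluorescence dropping by more than 37 kMESF over the dose range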
FAM quench CP2: counter-screen for GRK2 binding hits: quenchers of fluorescent RNA aptamer | shares compounds with GRK2 aptamer HTS | carboxyfluorescein RNA aptamer beads, flow cytometry quenching; stronger effect = lower value | fluorescence response vs DMSO, % at 10 µM | 360 tested, under 10 active | AID 588494;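 active = response vs DMSO under 50%, meaning signal dropped by over half, treated as fluorescence quencher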;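 also: labelled aptamer on streptavidin beads without GRK2 as a quench counter-screen; 100% = bead fluorescence of DMSO wells and lower means quenching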
FAM quench PS1: aptamer fluorescence quenching in GRK2 powder counter-screen | shares compounds with GRK2 aptamer HTS | Bead-bound FAM RNA aptamer fluorescence quenching, flow cytometry; stronger effect = lower value | fluorescence ratio to DMSO, % at 11.1 µM | 35 tested, under 10 active | AID 588496;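 active = compounds that dim the fluorescent label, raw bead signal shifting by over 33 units between lowest and highest dose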
* hit, by the source's call; . = no result given. Sampled rows, rich in hits. Any-hit rate of the full collection: about 2.2%.

SMILES | GRK2 aptamer HTS | DAGLB inh | core dimer inh | HCV NS3 hel inh | FID counter | GPR7 antag | GRK2 CP1 | FAM quench CP1 | others
COc1ccccc1C(C(=O)NC1CCCCC1)N(C(=O)c1csnn1)C1CC1 (centres undefined) | 1 | 2 | -9 | 10 | -38 | -10 | . | .
CCC(=O)Nc1ccccc1C(=O)C(=O)Nc1ccccc1 | 40 | 1 | -5 | 6 | -4 | -3 | -2 | 97
C=CCN(CC=C)C(=O)c1ccc2nc(Cc3ccc(OC)c(OC)c3)oc2c1 | 41* | -2 | 6 | -5 | -41 | 14 | 2 | 100
O=C(NCc1ccccc1CN1CCCC1)C1CCN(C(=O)c2ccc(F)cc2)CC1 | 69* | 1 | . | . | . | . | -46 | 120
COc1ccc(O)c(/C=N/NC(=O)c2cc(=O)[nH]c3ccccc23)c1 | 68* | 3 | 0 | 17 | -2 | -16 | 0 | 102
Cc1cc(C(=O)NC2CC(C)(C)Cc3c2cnn3-c2ccc(F)cc2)no1 (centres undefined) | 1 | -1 | 7 | -6 | -40 | -9 | . | .
CC(C)N(Cc1ccccc1)C(=O)COC(=O)CCC(=O)c1ccc(F)cc1 | 0 | 0 | . | . | . | . | . | .
COc1ccccc1C(CNC(=O)C(CCSC)NC(=O)c1ccccc1Cl)N1CCCC1 (centres undefined) | . | 2 | . | . | . | . | . | .
CCOC(=O)[C@H]1[C@H]2COc3ccc(OC)cc3[C@@H]2N2C(=O)c3cc(OC)ccc3NC(=O)[C@@]12C | 3 | -5 | 8 | . | . | . | . | .
COc1cnn(-c2ccc(C)cc2)c(=O)c1Br | 30 | 2 | -2 | 14 | -2 | -18 | 0 | 94
CC(Sc1nnc(N)s1)C(=O)Nc1ccc2c(c1)OCCO2 (centres undefined) | 2 | -4 | 2 | 0 | -6 | -12 | . | .
Cc1cccc(-n2ccc(=O)c(C(=O)Nc3ccc(S(=O)(=O)Nc4nccc(C)n4)cc3)n2)c1 | 94* | 0 | 8 | 7 | -47 | 0 | 1 | 99
COc1ccc(CCNC(=O)CCS(=O)(=O)c2ccc(Br)cc2)cc1OC | 20 | 3 | -2 | -3 | -15 | -16 | 13 | 95 | Aptamer quench 1=7.4;FAM quench PS1=100
COc1cc(NS(=O)(=O)c2ccc3c(c2)C(C)(C)C(=O)N3C)cc(OC)c1 | 44* | -8 | 11 | 21 | -16 | 6 | 4 | 99
CCN1/C(=C/C(C)=C/c2sc3ccccc3[n+]2CC)Sc2ccccc21 | 100* | 28 | -82 | 2 | -36 | 2 | 99* | 92 | Aptamer quench 1=0.6
COc1cc2c(cc1OC)CN(C(=O)C1CCCN(C(=O)c3ccc(Cl)cc3)C1)CC2 (centres undefined) | 0 | 0 | . | . | . | . | . | .
O=C(O)c1ccccc1-c1ccc(/C=c2\sc3nc4cc(Br)cnc4n3c2=O)o1 | 99* | -4 | -2 | 10 | 7 | 5 | 90* | 89 | Aptamer quench 1=16
COc1ccccc1CNS(=O)(=O)c1ccc2[nH]cc(C(=O)O)c(=O)c2c1 | 59* | 0 | -6 | 1 | 0 | -19 | 56* | 91 | Aptamer quench 1=-47
O=C(CNC(=O)C1CCCCC1)Nc1ccccc1 | 1 | 1 | -4 | 0 | -1 | -2 | . | .
Cc1ccc(NC(=O)c2ccc(Cl)c(NC(=O)c3cccs3)c2)cc1 | 0 | -3 | 9 | 3 | -22 | -2 | . | .
COc1ccc(NC(=O)N(C)C[C@H]2Oc3ccc(NC(=O)CCC(F)(F)F)cc3C(=O)N([C@H](C)CO)C[C@@H]2C)cc1 | 73* | 1 | . | . | . | . | . | . | GRK2 CP2=8;FAM quench CP2=101
C=CCn1c(SCC(=O)NC)nc2sc3c(c2c1=O)CCC3 | 1 | 3 | -21 | 4 | -5 | 4 | . | . | GRK2 CP2=17;FAM quench CP2=99
Cc1ccccc1NC(=O)CCS(=O)(=O)c1ccc(Br)cc1 | 41* | 0 | -9 | 1 | -6 | -6 | 18 | 102 | Aptamer quench3=-6.9;FAM quench PS1=97
Cc1ccc(C(=O)Nc2cccc(-c3ccc(N4CCOCC4)nn3)c2)cc1 | 2 | 0 | -4 | . | . | . | 1 | 102
Cc1ccc(N2CC(C(=O)Nc3cccc(C(=O)NC4CC4)c3)CC2=O)cc1 (centres undefined) | 6 | 0 | . | . | . | . | 6 | 98
SMILES | GRK2 aptamer HTS | DAGLB inh | core dimer inh | HCV NS3 hel inh | FID counter | GPR7 antag | GRK2 CP1 | FAM quench CP1 | others
CCCN(CC(=O)Nc1ccccc1OC)C(=O)C1=COCCO1 | 2 | 0 | . | . | . | . | . | .
Cc1ccc(S(=O)(=O)N2CCN(C(=O)c3cc4c(s3)CCCC4)CC2)c(C)c1 | 49* | -6 | . | . | . | . | 0 | 99
C/C(CC(=O)Nc1ccccc1)=N\NC(=O)COc1ccc(C)cc1Br | 0 | -2 | 4 | 3 | -13 | -2 | . | .
Cc1cc(Cl)n2c(nc3cc(F)c(F)cc32)c1C#N | . | 0 | . | 6 | -4 | 6 | . | .
CCN(CC(=O)Nc1ccc(NC(C)=O)cc1)C(=O)C1CC(=O)N(CCc2ccc(OC)c(OC)c2)C1 (centres undefined) | 92* | 0 | 0 | . | . | . | -63 | 98
Cc1ccc(C(=O)O)cc1N1CCCC1=O | 61* | 0 | -5 | 12 | 2 | -10 | 0 | 96
C[C@@H]1CN([C@@H](C)CO)C(=O)c2cc(Br)cnc2O[C@@H]1CN(C)C(=O)CN(C)C | . | -1 | . | . | . | . | . | .
COc1ccc(-n2ncc3c(NCCCN4CCOCC4)ncnc32)cc1 | 0 | 1 | -1 | 6 | 2 | -11 | . | .
O=C(NC(=O)c1c(F)cccc1F)Nc1cccc(Oc2ncc(Cl)cn2)c1 | . | 0 | . | . | . | . | . | .
CSC[C@H]1CN(Cc2ccccc2)C(=O)[C@@H]1CC(=O)Nc1ccc(Br)cc1 | . | 1 | . | . | . | . | . | .

Source: PubChem BioAssay (several laboratories)
